In ChEMBL document CHEMBL1275272, “Synthesis, characterization and antimicrobial activity of some disubstituted 1,3,4-oxadiazoles carrying 2-(aryloxymethyl)phenyl moiety” (2010):
Values after ≈ are worked out from the molar mass of the structure shown.

How the values were obtained:
Type in all cases: functional
[1] = tested on: Staphylococcus aureus; experiment: Antibacterial activity against Staphylococcus aureus after 16 to 18 hrs by serial dilution method; conditions: for MIC: Staphylococcus aureus
In short: (§1)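 The test compound was dissolved in DMF and serially diluted. A standard drop of the prepared microbial culture was added to each dilution, and tubes were incubated at 37 °C for 16–18 h. MIC was taken as the highest dilution that stayed clear with no visible turbidity.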

[2] = tested on: Klebsiella pneumoniae; experiment: Antibacterial activity against Klebsiella pneumoniae after 16 to 18 hrs by serial dilution method; conditions: for MIC: Klebsiella pneumoniae
[3] = tested on: Talaromyces marneffei; experiment: Antifungal activity against Penicillium marneffei after 16 to 18 hrs by serial dilution method; conditions: for MIC: Talaromyces marneffei; in short: as §1
[4] = tested on: Trichophyton mentagrophytes; experiment: Antifungal activity against Trichophyton mentagrophytes after 16 to 18 hrs by serial dilution method; conditions: for MIC: Trichophyton mentagrophytes
[5] = tested on: Aspergillus fumigatus; experiment: Antifungal activity against Aspergillus fumigatus after 16 to 18 hrs by serial dilution method; conditions: for MIC: Aspergillus fumigatus
[6] = tested on: Aspergillus flavus; experiment: Antifungal activity against Aspergillus flavus after 16 to 18 hrs by serial dilution method; conditions: for MIC: Aspergillus flavus; in short: as §1
[7] = tested on: Pseudomonas aeruginosa; experiment: Antibacterial activity against Pseudomonas aeruginosa after 16 to 18 hrs by serial dilution method; conditions: for MIC: Pseudomonas aeruginosa; in short: as §1
[8] = tested on: Escherichia coli; experiment: Antibacterial activity against Escherichia coli after 16 to 18 hrs by serial dilution method; conditions: for MIC: Escherichia coli; in short: as §1

Row | SMILES | inhibition zone (IZ) [1] [mm] | MIC [1] [µg/mL] | inhibition zone (IZ) [2] [mm] | MIC [2] [µg/mL] | inhibition zone (IZ) [3] [mm] | MIC [3] [µg/mL] | inhibition zone (IZ) [4] [mm] | MIC [4] [µg/mL] | inhibition zone (IZ) [5] [mm] | MIC [5] [µg/mL] | inhibition zone (IZ) [6] [mm] | MIC [6] [µg/mL] | inhibition zone (IZ) [7] [mm] | MIC [7] [µg/mL] | inhibition zone (IZ) [8] [mm] | MIC [8] [µg/mL]
1 | Cc1cccc(OCc2ccccc2-c2nnc(SCc3ccc(Cl)cc3Cl)o2)c1 | 16 | 6.25 (≈ 13.7 µM) | 16 | 6.25 (≈ 13.7 µM) | 16 | 6.25 (≈ 13.7 µM) | 11 | 12.5 (≈ 27.3 µM) | 16 | 6.25 (≈ 13.7 µM) | 11 | 12.5 (≈ 27.3 µM) | 16 | 6.25 (≈ 13.7 µM) | 16 | 6.25 (≈ 13.7 µM)
2 | Clc1ccc(OCc2ccccc2-c2nnc(-c3cccc(Br)c3)o2)cc1 | <10 | 25 (≈ 56.6 µM) | <10 | 25 (≈ 56.6 µM) | <10 | 25 (≈ 56.6 µM) | <10 | 25 (≈ 56.6 µM) | <10 | 25 (≈ 56.6 µM) | <10 | 25 (≈ 56.6 µM) | <10 | 25 (≈ 56.6 µM) | <10 | 25 (≈ 56.6 µM)
3 | Cc1cccc(CSc2nnc(-c3ccccc3COc3ccc(Cl)cc3)o2)c1 | 11 | 12.5 (≈ 29.6 µM) | 11 | 12.5 (≈ 29.6 µM) | 11 | 12.5 (≈ 29.6 µM) | 11 | 12.5 (≈ 29.6 µM) | 11 | 12.5 (≈ 29.6 µM) | 11 | 12.5 (≈ 29.6 µM) | 11 | 12.5 (≈ 29.6 µM) | 11 | 12.5 (≈ 29.6 µM)
4 | Cc1cccc(OCc2ccccc2-c2nnc(-c3cc(C)cc(C)c3)o2)c1 | 11 | 12.5 (≈ 33.7 µM) | 11 | 12.5 (≈ 33.7 µM) | 11 | 12.5 (≈ 33.7 µM) | 11 | 12.5 (≈ 33.7 µM) | 16 | 6.25 (≈ 16.9 µM) | 11 | 12.5 (≈ 33.7 µM) | 11 | 12.5 (≈ 33.7 µM) | 11 | 12.5 (≈ 33.7 µM)
5 | Cc1ccccc1OCc1ccccc1-c1nn(CNc2cccc(C(F)(F)F)c2)c(=S)o1 | 16 | 6.25 (≈ 13.3 µM) | 16 | 6.25 (≈ 13.3 µM) | 16 | 6.25 (≈ 13.3 µM) | 16 | 6.25 (≈ 13.3 µM) | 16 | 6.25 (≈ 13.3 µM) | 16 | 6.25 (≈ 13.3 µM) | 16 | 6.25 (≈ 13.3 µM) | 16 | 6.25 (≈ 13.3 µM)
6 | Cc1cccc(OCc2ccccc2-c2nnc(-c3cccc4ncccc34)o2)c1 | <10 | 25 (≈ 63.5 µM) | <10 | 25 (≈ 63.5 µM) | <10 | 25 (≈ 63.5 µM) | <10 | 25 (≈ 63.5 µM) | <10 | 25 (≈ 63.5 µM) | <10 | 25 (≈ 63.5 µM) | <10 | 25 (≈ 63.5 µM) | <10 | 25 (≈ 63.5 µM)
7 | COc1cc(-c2nnc(-c3ccccc3COc3cccc(C)c3)o2)cc(OC)c1OC | 16 | 6.25 (≈ 14.5 µM) | 16 | 6.25 (≈ 14.5 µM) | 16 | 6.25 (≈ 14.5 µM) | 11 | 12.5 (≈ 28.9 µM) | 16 | 6.25 (≈ 14.5 µM) | 11 | 12.5 (≈ 28.9 µM) | 16 | 6.25 (≈ 14.5 µM) | 16 | 6.25 (≈ 14.5 µM)
8 | Fc1ccccc1-c1nnc(-c2ccccc2COc2ccc(Cl)cc2)o1 | 16 | 6.25 (≈ 16.4 µM) | 16 | 6.25 (≈ 16.4 µM) | 16 | 6.25 (≈ 16.4 µM) | 16 | 6.25 (≈ 16.4 µM) | 16 | 6.25 (≈ 16.4 µM) | 16 | 6.25 (≈ 16.4 µM) | 16 | 6.25 (≈ 16.4 µM) | 16 | 6.25 (≈ 16.4 µM)
9 | Clc1ccc(OCc2ccccc2-c2nnc(-c3ccc(Cl)cc3)o2)cc1 | <10 | 25 (≈ 62.9 µM) | <10 | 25 (≈ 62.9 µM) | <10 | 25 (≈ 62.9 µM) | <10 | 25 (≈ 62.9 µM) | <10 | 25 (≈ 62.9 µM) | <10 | 25 (≈ 62.9 µM) | <10 | 25 (≈ 62.9 µM) | <10 | 25 (≈ 62.9 µM)
10 | S=c1oc(-c2ccccc2COc2ccc(Cl)cc2)nn1CN1CCOCC1 | 11 | 12.5 (≈ 29.9 µM) | 11 | 12.5 (≈ 29.9 µM) | 11 | 12.5 (≈ 29.9 µM) | 11 | 12.5 (≈ 29.9 µM) | 11 | 12.5 (≈ 29.9 µM) | 11 | 12.5 (≈ 29.9 µM) | 11 | 12.5 (≈ 29.9 µM) | 11 | 12.5 (≈ 29.9 µM)
11 | Clc1ccc(OCc2ccccc2-c2nnc(SCc3ccc(Cl)cc3Cl)o2)cc1 | 16 | 6.25 (≈ 13.1 µM) | 16 | 6.25 (≈ 13.1 µM) | 16 | 6.25 (≈ 13.1 µM) | 16 | 6.25 (≈ 13.1 µM) | 16 | 6.25 (≈ 13.1 µM) | 16 | 6.25 (≈ 13.1 µM) | 16 | 6.25 (≈ 13.1 µM) | 16 | 6.25 (≈ 13.1 µM)
12 | Cc1cc(C)cc(-c2nnc(-c3ccccc3COc3ccc(Cl)cc3)o2)c1 | 11 | 12.5 (≈ 32 µM) | 11 | 12.5 (≈ 32 µM) | 11 | 12.5 (≈ 32 µM) | 11 | 12.5 (≈ 32 µM) | 11 | 12.5 (≈ 32 µM) | 11 | 12.5 (≈ 32 µM) | 11 | 12.5 (≈ 32 µM) | 11 | 12.5 (≈ 32 µM)
13 | Cc1ccc(OCc2ccccc2-c2nn(CN3CCOCC3)c(=S)o2)cc1 | 11 | 12.5 (≈ 31.4 µM) | 11 | 12.5 (≈ 31.4 µM) | 11 | 12.5 (≈ 31.4 µM) | 11 | 12.5 (≈ 31.4 µM) | 11 | 12.5 (≈ 31.4 µM) | 11 | 12.5 (≈ 31.4 µM) | 11 | 12.5 (≈ 31.4 µM) | 11 | 12.5 (≈ 31.4 µM)
14 | Cc1ccc(OCc2ccccc2-c2nnc(-c3cccc4ncccc34)o2)cc1 | <10 | 25 (≈ 63.5 µM) | <10 | 25 (≈ 63.5 µM) | <10 | 25 (≈ 63.5 µM) | <10 | 25 (≈ 63.5 µM) | <10 | 25 (≈ 63.5 µM) | <10 | 25 (≈ 63.5 µM) | <10 | 25 (≈ 63.5 µM) | <10 | 25 (≈ 63.5 µM)
15 | Cc1ccc(OCc2ccccc2-c2nnc(SCc3ccccc3)o2)cc1 | <10 | 25 (≈ 64.4 µM) | <10 | 25 (≈ 64.4 µM) | <10 | 25 (≈ 64.4 µM) | <10 | 25 (≈ 64.4 µM) | <10 | 25 (≈ 64.4 µM) | <10 | 25 (≈ 64.4 µM) | <10 | 25 (≈ 64.4 µM) | <10 | 25 (≈ 64.4 µM)
16 | Cc1cccc(OCc2ccccc2-c2nn(CNc3cccc(C(F)(F)F)c3)c(=S)o2)c1 | 16 | 6.25 (≈ 13.3 µM) | 16 | 6.25 (≈ 13.3 µM) | 11 | 12.5 (≈ 26.5 µM) | 11 | 12.5 (≈ 26.5 µM) | 16 | 6.25 (≈ 13.3 µM) | 16 | 6.25 (≈ 13.3 µM) | 16 | 6.25 (≈ 13.3 µM) | 16 | 6.25 (≈ 13.3 µM)
17 | Cc1cccc(OCc2ccccc2-c2nnc(-c3ccccc3F)o2)c1 | 16 | 6.25 (≈ 17.3 µM) | 16 | 6.25 (≈ 17.3 µM) | 16 | 6.25 (≈ 17.3 µM) | 16 | 6.25 (≈ 17.3 µM) | 11 | 12.5 (≈ 34.7 µM) | 11 | 12.5 (≈ 34.7 µM) | 16 | 6.25 (≈ 17.3 µM) | 16 | 6.25 (≈ 17.3 µM)
